The target in data set [1] is T1, 5-hydroxytryptamine receptor 1A (Rattus norvegicus) (UniProt P19327).
T1 sequence (whole entry): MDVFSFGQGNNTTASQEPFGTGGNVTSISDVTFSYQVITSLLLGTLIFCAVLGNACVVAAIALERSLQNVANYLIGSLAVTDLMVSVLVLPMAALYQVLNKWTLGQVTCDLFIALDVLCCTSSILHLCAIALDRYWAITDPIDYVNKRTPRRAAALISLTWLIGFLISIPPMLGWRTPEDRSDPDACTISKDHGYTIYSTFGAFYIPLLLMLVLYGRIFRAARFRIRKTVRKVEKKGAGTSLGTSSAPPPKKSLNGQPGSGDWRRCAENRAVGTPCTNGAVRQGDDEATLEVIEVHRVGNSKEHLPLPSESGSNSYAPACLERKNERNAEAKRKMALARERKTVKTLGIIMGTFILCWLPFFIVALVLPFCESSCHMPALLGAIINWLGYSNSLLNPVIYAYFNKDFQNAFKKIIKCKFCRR
The experiment in a line: Compound was evaluated for its ability to displace the protonated form of [3H]8-hydroxy-2-(di-n-propylamino)tetralin binding from labeled 5-HT 1A receptor site. A digest of the protocol: (§1)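 Radioligand displacement in rat hippocampal tissue using [³H]-8-OH-DPAT as ligand, following a previously published protocol; affinity given as Ki for the protonated (AH+) species.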

A short description of data set [2]: Compound was evaluated for the percentage ionization at the pH 7.4 at 37 degree Centigrade. The data set is classed as ADME. In outline: (§2)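 Fraction ionized calculated from eq 1 using pKa2 measured by potentiometric titration at 37 °C, for pH 7.4 and 37 °C.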
A short description of data set [3]: Compound was evaluated for the Ionization constants at 37 degree Centigrade pKa2. Format: physicochemical. As to conditions: read-out: pKa2. In outline: (§3)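 Potentiometric titration at 37 °C; pKa values fitted to the titration data by nonlinear regression.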
Data set [4] has as its target T2, 5-hydroxytryptamine receptor 1A (Rattus norvegicus, UniProt P19327).
T2 sequence (P19327 whole entry): T1 sequence (whole entry)
The experiment in a line: In vitro ability to displace [3H]8-hydroxy-2-(di-n-propylamino) tetralin binding from 5-hydroxytryptamine 1A receptor site in rat brain hippocampus. Format: tissue-based.

Data set [5] concerns the target T1, 5-hydroxytryptamine receptor 1A (Rattus norvegicus). The experiment in a line: Ability to displace the protonated form of [3H]8-hydroxy-2-(di-n-propylamino)tetralin binding from labeled 5-hydroxytryptamine 1A receptor site in rat brain hippocampus. Format: tissue-based. A digest of the protocol: as §1
A short description of data set [6]: % ionization at the pH 7.4 at 37 degree Centigrade. The data set is classed as ADME. In outline:
as §2

A short description of data set [7]: Compound was evaluated for the Ionization constants at 37 degree Celsius pKa1. As to conditions: read-out: pKa1. The data set is classed as physicochemical. In outline: as §3
For data set [8], the target named is T1, 5-hydroxytryptamine receptor 1A (Rattus norvegicus). As to conditions: Hippocampus.

For orientation: Ki means the dissociation constant of the complex between target and ligand, obtained from inhibition or displacement. The low end stands for a stronger hold on the target, the high end for a looser hold on the target.

Each structure is given as a SMILES string. Bounds are passed on as bounds.

In data set [1], `CCCN(CCC)C1CCc2cccc(O)c2C1` (stereo unspecified) [8-OH-DPAT] returned a KiAH of 1.16 nM. In data set [2], this compound came in with an Ionization of 80.6%. The pKa in data set [3] was found to be 8.02.
For the compound `O=C(c1ccccc1)N1CCN(c2cccc(Cl)c2)CC1`, the Ki in data set [4] was greater than 100000 nM.
For `CCC(C)N1CCN(c2cccc(Cl)c2)CC1` (stereo unspecified), in data set [4], the affinity corresponds to a Ki of 127 nM. Moreover, the KiAH in data set [5] was determined as 27.4 nM. The Ionization in data set [6] was found to be 21.6%. For the same compound, the pKa in data set [7] came to 2.32; in data set [3] it was 6.84.
In data set [4], `CC(C)C(=O)N1CCN(c2cccc(Cl)c2)CC1` yielded a Ki greater than 100000 nM.
For the compound `CC(C)N1CCN(c2cccc(Cl)c2)CC1`, affinity in data set [4] was put at a Ki of 159 nM. Besides, the KiAH in data set [5] is 102 nM. This compound registered an Ionization in data set [6] of 64%. The figures for the pKa in data set [7] and in data set [3] were 2.37 and 7.65, respectively.
`Clc1cccc(N2CCN(Cc3ccccc3)CC2)c1`: the Ki in data set [4] came out at 166 nM. For the same compound, in data set [5], the KiAH is 0.166 nM. This compound also had an Ionization in data set [6] of 0.1%. Also, the pKa in data set [3] amounted to 4.39.
On the same counts, the results for `OCCN1CCN(c2cccc(Cl)c2)CC1` are 202 nM, 50.3 nM, 24.9% and 6.92.
In data set [4], `CCC(=O)N1CCN(c2cccc(Cl)c2)CC1` came in with an inhibitory constant (Ki) of 30800 nM.
Regarding `CCCCCCN1CCN(c2cccc(Cl)c2)CC1`, the affinity in data set [4] corresponds to a Ki of 2.67 nM. This compound also came in with a KiAH in data set [5] of 0.032 nM. This compound had an Ionization in data set [6] of 1.2%. In addition, the pKa was 2.57 in data set [7] and 5.49 in data set [3].
`O=C1c2ccccc2S(=O)(=O)N1CCCCN1CCN(c2ncccn2)CC1` [IPSAPIRONE]: the affinity in data set [4], expressed as Ki, was 3.4 nM. In data set [6], the Ionization stood at 0.7%. In addition, in data set [3], the pKa stood at 5.25. In data set [8], the KiAH was 0.024 nM.
For the compound `CCCCN1CCN(c2cccc(Cl)c2)CC1`, the inhibition constant (Ki) in data set [4] was 18.4 nM. The KiAH in data set [5] amounted to 3.06 nM. In addition, the Ionization in data set [6] is given as 16.6%. The figures for the pKa in data set [7] and in data set [3] were 2.43 and 6.7, respectively.
The compound `Clc1cccc(N2CCOCC2)c1` showed a Ki in data set [4] greater than 100000 nM. The pKa in data set [7] was 2.33.
In data set [4], `O=C(Cc1ccccc1)N1CCN(c2cccc(Cl)c2)CC1` showed a Ki of 14800 nM.
In data set [4], `CCN1CCN(c2cccc(Cl)c2)CC1` returned a Ki of 220 nM. The same compound registered a KiAH in data set [5] of 166 nM. This compound gave an Ionization in data set [6] of 75.5%. For the same compound, the values for the pKa in data set [7] and in data set [3] were 2.48 and 7.89, respectively.
In the case of `CCCN1CCN(c2cccc(Cl)c2)CC1`, affinity in data set [4] was put at a Ki of 122 nM. This compound gave a KiAH in data set [5] of 38.9 nM. Besides, the Ionization in data set [6] was 31.9%. In addition, the pKa in data set [7] worked out at 2.39; in data set [3] it was 7.07.
For `CC1(C)CC(=O)N(CCCCN2CCN(c3ncccn3)CC2)C(=O)C1` [GEPIRONE], the KiAH in data set [5] was determined as 20.2 nM. Besides, the Ionization in data set [6] is reported as 63.5%. Moreover, the pKa in data set [3] came out at 7.64.
In data set [4], `CN1CCN(c2cccc(Cl)c2)CC1` returned a Ki of 152 nM. The same compound came in with a KiAH in data set [5] of 134 nM. This compound also yielded an Ionization in data set [6] of 88.1%. Besides, the pKa stood at 2.82 in data set [7] and 8.27 in data set [3].
In data set [4], `CC(=O)N1CCN(c2cccc(Cl)c2)CC1` had a Ki greater than 100000 nM.
As for `Clc1cccc(N2CCNCC2)c1` [CHLOROPHENYLPIPERAZINE], affinity in data set [4] was put at a Ki of 143 nM. In data set [5], this compound gave a KiAH of 131 nM. The Ionization in data set [6] is 91.3%. For the same compound, the pKa in data set [3] worked out at 8.42.
On to `C=CCN1CCN(c2cccc(Cl)c2)CC1`, for which, in data set [4], the affinity corresponds to a Ki of 251 nM. Moreover, the KiAH in data set [5] turned out to be 81.2 nM. The Ionization in data set [6] is 32.4%. For the same compound, the pKa in data set [7] was determined as 2.94; in data set [3], 7.08.
As to `CCCCCN1CCN(c2cccc(Cl)c2)CC1`, in data set [4], the Ki was 5.54 nM. The compound further yielded a KiAH in data set [5] of 0.282 nM. For the same compound, the Ionization in data set [6] stood at 5.1%. In addition, the results for the pKa in data set [7] and in data set [3] were 2.46 and 6.13, respectively.
As to `Clc1cccc(N2CC[N+]3(CCCC3)CC2)c1`, in data set [4], the affinity, expressed as Ki, was 7220 nM.
Still for that read-out and setting: to `CCCC(=O)N1CCN(c2cccc(Cl)c2)CC1` belongs 49000 nM.
